Experimental data reported in ChEMBL document CHEMBL2331406, “In vitro activity of scorpiand-like azamacrocycle derivatives in promastigotes and intracellular amastigotes of Leishmania infantum and Leishmania braziliensis” (Eur J Med Chem, 2013).
The source made the active and inactive calls. No cut-off for these calls is given here.

Tests used:
Leishmania braziliensis [1] = assay: Antileishmanial activity against promastigote form of Leishmania braziliensis MHOM/BR/1975/M2904 assessed as change in lactate metabolite production at IC25 concentration after 96 hrs by H1-NMR analysis; format: functional, MHOM/BR/75/M2904
Procedure, shortened: (§1)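 Promastigote cultures, initial 5 × 10^5 cells/mL, given the IC25 of compound; controls left untreated. Incubated 96 h at 28 °C, then centrifuged at 400g for 10 min. Excreted metabolites in the medium identified by 1H NMR spectra and compared with untreated control.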

[2] = Selectivity index, ratio of IC50 for mouse J774.2 cells to IC50 for amastigote form of Leishmania infantum MCAN/ES/2001/UCM-10 infected in J774.2 cells; format: toxicity, cell-based; conditions: J774.2 cells, read-out: Ratio IC50
Procedure, shortened: (§2)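 J774.2 macrophages in MEM + 2 mM glutamine + 20% inactivated FCS were infected with stationary-phase promastigotes (10:1) for 24 h at 37 °C, 5% CO2. After washing, compounds were added at […] for 72 h. Amastigote reduction was scored in methanol-fixed, Giemsa-stained preparations; IC50 by regression; triplicates. SI = J774.2 IC50 (72 h flow cytometry)/amastigote IC50; ratio is versus Glucantime SI.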

Leishmania infantum [3] = assay: Antileishmanial activity against promastigote form of Leishmania infantum MCAN/ES/2001/UCM-10 assessed as change in lactate metabolite production at IC25 concentration after 96 hrs by H1-NMR analysis; format: functional; procedure, shortened: as §1
Leishmania infantum [4] = assay: Antileishmanial activity against promastigote form of Leishmania infantum MCAN/ES/2001/UCM-10 assessed as ethanol metabolite production at IC25 concentration after 96 hrs by H1-NMR analysis; format: functional; procedure, shortened: as §1
Leishmania infantum [5] = assay: (§3) Antileishmanial activity against promastigote form of Leishmania infantum MCAN/ES/2001/UCM-10 infected in J774.2 cells assessed as inhibition of number of amastigotes per host cell at IC25 concentration incubated for 12 hrs followed by compound washout measured after 48 hrs by microscopic analysis; format: functional
Procedure, shortened: (§4)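 J774.2 cells seeded at 1 × 10^4 cells/well on coverslips and cultured 2 days. Infected with promastigotes at 10:1 with drug at IC25 added immediately, for 12 h at 37 °C in 5% CO2. Parasites and drug washed out, then grown 10 days with washing and fresh medium every 48 h. On methanol-fixed, Giemsa-stained slides, % infected cells and amastigotes per infected cell scored from more than 200 host cells. Three determinations.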

Leishmania braziliensis [6] = assay: Antileishmanial activity against promastigote form of Leishmania braziliensis MHOM/BR/1975/M2904 after 72 hrs by haemocytometric analysis; format: functional; conditions: MHOM/BR/75/M2904, 72 h
Procedure, shortened: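 Promastigotes grown at 28 °C in MTL medium with 10% inactivated FCS. Compounds in DMSO (0.1%), diluted in culture medium to 100, 50, 25, 10 and 1. Cells counted at 72 h in a Neubauer haemocytometric chamber. IC50 (50% inhibition) by linear regression of Kc values.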

Leishmania infantum [7] = assay: Antileishmanial activity against promastigote form of Leishmania infantum MCAN/ES/2001/UCM-10 assessed as increase in glycosomes at IC25 concentration after 96 hrs by […] electron microscopic analysis relative to control; format: functional, organism-based
Procedure, shortened: (§5)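 Promastigotes at 5 × 10^5 cells/mL in MTL medium with compound at IC25 for 96 h. Ultrastructure examined by transmission electron microscopy against untreated control parasites.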

[8] = Ratio of compound selectivity index to glucantime selectivity index for amastigote form of Leishmania infantum MCAN/ES/2001/UCM-10 infected in J774.2 cells over mouse J774.2 cells; procedure, shortened: as §2
Leishmania infantum [9] = assay: Antileishmanial activity against promastigote form of Leishmania infantum MCAN/ES/2001/UCM-10 assessed as change in alanine metabolite production at IC25 concentration after 96 hrs by H1-NMR analysis; format: functional; procedure, shortened: as §1
[10] = Selectivity index, ratio of IC50 for mouse J774.2 cells to IC50 for axenic amastigote form of Leishmania braziliensis MHOM/BR/1975/M2904; format: toxicity; conditions: J774.2 cells, read-out: Ratio IC50
Procedure, shortened: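 Axenic amastigotes obtained by 3-day promastigote transformation in supplemented M199 + 10% heat-inactivated FCS, pH 5.4, 37 °C. […] Host toxicity: J774.2, 72 h, PI/FDA flow cytometry. SI = macrophage IC50/axenic amastigote IC50; ratio is compound SI over Glucantime SI.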

Leishmania infantum [11] = assay: Antileishmanial activity against axenic amastigote form of Leishmania infantum MCAN/ES/2001/UCM-10 after 72 hrs by haemocytometric analysis; format: functional, organism-based; conditions: Leishmania infantum, MCAN/ES/2001/UCM-10, 72 h
Procedure, shortened: (§6)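 Axenic amastigotes made by culturing promastigotes 3 days at 37 °C in M199 with 10% heat-inactivated FCS plus organic acids, amino acids, sucrose, bicarbonate, MES, haemin and gentamicin, pH 5.4. Compound effect counted in a Neubauer haemocytometer chamber. IC50 by linear regression of Kc values at 1, 10, 25, 50 and 100.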

Leishmania braziliensis [12] = assay: Antileishmanial activity against promastigote form of Leishmania braziliensis MHOM/BR/1975/M2904 assessed as change in alanine metabolite production at IC25 concentration after 96 hrs by H1-NMR analysis; format: functional, MHOM/BR/75/M2904; procedure, shortened: as §1
Leishmania infantum [13] = assay: Antileishmanial activity against amastigote form of Leishmania infantum MCAN/ES/2001/UCM-10 infected in J774.2 cells after 72 hrs by haemocytometric analysis; format: functional, organism-based; conditions: Leishmania infantum, MCAN/ES/2001/UCM-10, J774.2, 72 h
Procedure, shortened: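 J774.2 macrophages grown in MEM with 2 mM glutamine and 20% inactivated FCS at 37 °C in 5% CO2. Infected with stationary-phase promastigotes at 10:1 for 24 h, then washed free of non-phagocytosed parasites. Compounds at 1, 10, 25, 50 and 100 for 72 h. Amastigotes counted on methanol-fixed, Giemsa-stained preparations and % reduction taken vs untreated. IC50 by linear regression of Kc values; three separate determinations.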

Leishmania braziliensis [14] = assay: Antileishmanial activity against promastigote form of Leishmania braziliensis MHOM/BR/1975/M2904 assessed as electro-dense vesicles at IC25 concentration after 96 hrs by MET microscopic analysis; format: functional; conditions: MHOM/BR/75/M2904; procedure, shortened: as §5
J774.2 = assay: Cytotoxicity against mouse J774.2 cells after 72 hrs by PI-staining based flow cytometric analysis; format: cell-based; conditions: J774.2, 72 h
Procedure, shortened: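 J774.2 macrophages (ECACC 91051511, female BALB/c mouse tumour) treated 72 h with 100, 50, 25, 10 and 1 of compound. Propidium iodide then fluorescein diacetate each added for 10 min at 28 °C in the dark. Cells pelleted at 400g, washed in PBS and analysed by flow cytometry. Viability % vs control; IC50 by linear regression of Kc values.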

Leishmania braziliensis [15] = assay: as §3, with “[…] MHOM/BR/1975/M2904” for “MCAN/ES/2001/UCM-10”; format: functional, MHOM/BR/75/M2904; procedure, shortened: as §4
Leishmania braziliensis [16] = assay: Antileishmanial activity against axenic amastigote form of Leishmania braziliensis MHOM/BR/1975/M2904 after 72 hrs by haemocytometric analysis; format: functional, MHOM/BR/75/M2904; conditions: Leishmania braziliensis, MHOM/BR/75/M2904, 72 h; procedure, shortened: as §6
[17] = Inhibition of Escherichia coli Mn-SOD by […] reduction assay
Procedure, shortened: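 Commercial Mn-SOD from Escherichia coli assayed by spectrophotometric NBT-reduction method, in which superoxide reduces NBT.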

[18] = Ratio of compound selectivity index to glucantime selectivity index for promastigote form of Leishmania braziliensis MHOM/BR/1975/M2904 over mouse J774.2 cells

IC50 (Leishmania braziliensis [6]) [µM] | IC50 (Leishmania infantum [11]) [µM] | IC50 (Leishmania infantum [13]) [µM] | IC50 (Leishmania braziliensis [16]) [µM] | IC50 [17] [µM] | Structure (SMILES) | Activity (Leishmania braziliensis [1]) [%] | selectivity ratio [2] | Activity (Leishmania infantum [3]) [%] | Activity (Leishmania infantum [4]) [%] | inhibition (INH) (Leishmania infantum [5]) [%] | Activity (Leishmania infantum [7]) | Ratio [8] | Activity (Leishmania infantum [9]) [%] | selectivity ratio [10] | Activity (Leishmania braziliensis [12]) [%] | Activity (Leishmania braziliensis [14]) | IC50 (J774.2) [µM] | inhibition (INH) (Leishmania braziliensis [15]) [%] | Ratio [18]
23 | 15.9 | 6.3 | 23.9 | 641 | Cl.c1cncc(CNCCN2CCNCc3cccc(n3)CNCC2)c1 | 19 | 74.3 | -38 | 28 | 77 | Active | 149 | -12 | 19.6 | 10 | Active | 468 | 80 | 34
11.3 | 25.4 | 19.6 | 16 | 178 | Cl.c1ccc(CNCCN2CCNCc3cccc(n3)CNCC2)nc1 | 0 | 13 | 13 | 10 | 67 | Active | 26 | 12 | 15.9 | 8 | Active | 254 | 67 | 37
11.8 | 29.2 | 25.6 | 16 | 381 | Br.NCCN1CCNCc2cccc(n2)CNCC1 | 6 | 9 |  |  |  |  | 18 |  | 14.5 | 5 | Active | 232 | 55 | 30
12.3 | 28.1 | 17.4 | 24.9 | 408 | Cl.c1cc2nc(c1)CNCCN(CCNCc1cccc3ccccc13)CCNC2 | 0 | 21 | -44 | 110 | 71 | Active | 42 | -18 | 14.7 | 0 | Active | 365 | 59 | 49
